Results published in ChEMBL document CHEMBL1125644, “A new class of calcium antagonists. 2. Synthesis and biological activity of 11-[[4-[4-(4-fluorophenyl)-1-piperazinyl]butyryl]amino]-6,11- dihydrodibenzo[b,e]-thiepin maleate and related compounds” (J Med Chem, 1991).
The source made the active and inactive calls. The rule behind the calls is not given here.

Legend:
[1] = organism: Rattus norvegicus; assay: Inhibition of calcium activation was assessed against calcium-induced constriction of potassium-depolarized rat aorta (Negative logarithm of the molar concentration); format: functional, organism-based; details: read-out: pA2 (converted)
[2] = test system: Rattus norvegicus; assay: Preventive effect of compound was measured on methacholine-induced ST elevation in anesthetized rats at 1 mg/kg iv dose with test compound (0-90 min); format: functional
Outline: (§1)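 Male Sprague-Dawley rats (~500 g), pentobarbital 60 mg/kg ip. Methacholine 8 μg/kg bolus via carotid cannula near aortic valve into coronary ostia, before, at 0.5 min and every 5 min after iv compound (femoral vein; vehicle 5% ethanol in saline). Lead II ECG ST amplitude; mean ± SE, n=5; paired Student's t-test.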

[3] = test system: Rattus norvegicus; assay: Preventive effect of compound was measured on methacholine-induced ST elevation in anesthetized rats at 0.1 mg/kg iv dose without test compound; format: functional; outline: as §1
[4] = test system: Rattus norvegicus; assay: Preventive effect of compound was measured on methacholine-induced ST elevation in anesthetized rats at 0.3 mg/kg iv dose without test compound; format: functional; outline: as §1
[5] = test system: Rattus norvegicus; assay: Preventive effect of compound was measured on methacholine-induced ST elevation in anesthetized rats at 0.3 mg/kg iv dose with test compound (0-90 min); format: functional; outline: as §1
[6] = test system: Rattus norvegicus; assay: Preventive effect of compound was measured on methacholine-induced ST elevation in anesthetized rats at 1 mg/kg iv dose without test compound; format: functional; outline: as §1
[7] = organism: Rattus norvegicus; assay: Inhibitory effect of compound on calcium influx by high potassium in isolated rat aorta; format: functional
Outline: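 Rat aortic strips; compound present 30 min before and during 45Ca incubation under high potassium. Strips then washed 60 min at 4 °C in La-substituted solution (73.8 mM LaCl3, 5.5 mM glucose, 24 mM Tris), dissolved in toluene at 40 °C, counted by liquid scintillation; expressed as apparent tissue 45Ca content (mmol/kg wet wt).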

[8] = organism: Rattus norvegicus; assay: inhibitory effect of compound on contraction induced by high potassium in isolated rat aorta; format: functional
Outline: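 Isolated rat aortic strips contracted with high potassium; compound added 30 min before measurement.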

[9] = test system: Rattus norvegicus; assay: Preventive effect of compound was measured on vasopressin-induced ST depression rats at 3 mg/kg po dose after 1 hr of administration; +=Differ from control value; format: functional, organism-based; set-up: dose 3 mg/kg
Outline: (§2)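 Male Donryu rats (150-220 g), pentobarbital 60 mg/kg ip. Compound in 0.5% tragacanth given orally; vasopressin 0.2 IU/kg iv via femoral vein cannula. Lead II ECG ST depression measured every 30 s for 5 min after vasopressin. 10-20 experiments; + means p < 0.05 vs control, - not significant.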

[10] = test system: Rattus norvegicus; assay: Preventive effect of compound was measured on vasopressin-induced ST depression rats at 30 mg/kg po dose after 7 hr of administration; +=Differ from control value; format: functional, organism-based; set-up: dose 30 mg/kg; outline: as §2
[11] = test system: Rattus norvegicus; assay: Preventive effect of compound was measured on vasopressin-induced ST depression rats at 10 mg/kg po dose after 3h of administration; +=Differ from control value; format: functional, organism-based; set-up: dose 10 mg/kg; outline: as §2
[12] = test system: Rattus norvegicus; assay: Preventive effect of compound was measured on vasopressin-induced ST depression rats at 30 mg/kg po dose after 1 hr of administration; +=Differ from control value; format: functional, organism-based; set-up: dose 30 mg/kg; outline: as §2
[13] = test system: Rattus norvegicus; assay: Preventive effect of compound was measured on vasopressin-induced ST depression rats at 10 mg/kg po dose after 2 hr of administration; +=Differ from control value; format: functional, organism-based; set-up: dose 10 mg/kg; outline: as §2
[14] = test system: Rattus norvegicus; assay: Preventive effect of compound was measured on vasopressin-induced ST depression rats at 10 mg/kg po dose after 1 hr of administration; +=Differ from control value; format: functional, organism-based; set-up: dose 10 mg/kg; outline: as §2
[15] = organism: Rattus norvegicus; assay: Inhibitory effect of compound on contraction induced by high potassium in isolated rat aorta; format: functional
Outline: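 Std-Wistar rat thoracic aorta spiral strips (3–4 mm × ~30 mm) under 1.0 g tension in Krebs-bicarbonate, 95% O2/5% CO2, 37 °C, depolarized; isometric contraction to Ca2+ recorded.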

[16] = test system: Rattus norvegicus; assay: Preventive effect of compound was measured on vasopressin-induced ST depression rats at 30 mg/kg po dose after 7 hr of administration; -=No significance; format: functional, organism-based; set-up: dose 30 mg/kg; outline: as §2
[17] = test system: Rattus norvegicus; assay: Preventive effect of compound was measured on methacholine-induced ST elevation in anesthetized rats at 0.1 mg/kg iv dose with test compound (0-90 min); format: functional; outline: as §1
[18] = test system: Rattus norvegicus; assay: Preventive effect of compound was measured on vasopressin-induced ST depression rats at 30 mg/kg po dose after 3h of administration; +=Differ from control value; format: functional, organism-based; set-up: dose 30 mg/kg; outline: as §2
[19] = test system: Rattus norvegicus; assay: Preventive effect of compound was measured on vasopressin-induced ST depression rats at 3 mg/kg po dose after 1 hr of administration; -=No significance; format: functional, organism-based; set-up: dose 3 mg/kg; outline: as §2
[20] = test system: Rattus norvegicus; assay: Preventive effect of compound was measured on vasopressin-induced ST depression rats at 10 mg/kg po dose after 3h of administration; -=No significance; format: functional, organism-based; set-up: dose 10 mg/kg; outline: as §2

| Structure (SMILES) | Kb [1] | further results |
| --- | --- | --- |
| COc1ccc(N2CCN(CCCC(=O)NC3c4ccccc4CSc4ccccc43)CC2)cc1 (stereo not drawn) | 3.39 nM |  |
| COc1cccc(N2CCN(CCCC(=O)NC3c4ccccc4C=Cc4ccccc43)CC2)c1 | 5.37 nM |  |
| O=C(CCCN1CCN(C(=O)c2ccccc2)CC1)NC1c2ccccc2CSc2ccccc21 (stereo not drawn) | 36.3 nM |  |
| O=C(CCCN1CCN(c2ccccc2F)CC1)NC1c2ccccc2C=Cc2ccccc21 | 3.47 nM |  |
| O=C(CCCN1CCN(c2ccc(F)cc2)CC1)NC1c2ccccc2C=Cc2ccccc21.O=C(O)/C=C\C(=O)O | 1.05 nM | Activity [2]: 0.083 delta mV; Activity [3]: 0.165 delta mV; Activity [4]: 0.188 delta mV; Activity [5]: 0.042 delta mV; Activity [6]: 0.224 delta mV |
| O=C(CCCN1CCN(CCCc2ccccc2)CC1)NC1c2ccccc2CSc2ccccc21 (stereo not drawn) | 12.3 nM |  |
| O=C(CCCN1CCN(c2ccc(F)cc2)CC1)NC1c2ccccc2-c2ccccc21 | 69.2 nM |  |
| O=C(CCCN1CCN(S(=O)(=O)Oc2ccccc2)CC1)NC1c2ccccc2CSc2ccccc21 (stereo not drawn) | 10.5 nM |  |
| O=C(CCCN1CCN(Cc2ccccc2)CC1)NC1c2ccccc2CSc2ccccc21 (stereo not drawn) | 2.88 nM |  |
| O=C(CCCN1CCN(C/C=C/c2ccccc2)CC1)NC1c2ccccc2CSc2ccccc21 (stereo not drawn) | 7.59 nM |  |
| O=C(CCCN1CCN(c2ccccc2)CC1)NC1c2ccccc2C=Cc2ccccc21 | 3.72 nM |  |
| O=C(CCCN1CCN(c2ccc(Cl)cc2)CC1)NC1c2ccccc2CSc2ccccc21 (stereo not drawn) | 2.82 nM |  |
| O=C(CCCN1CCN(c2ccc([N+](=O)[O-])cc2)CC1)NC1c2ccccc2CSc2ccccc21 (stereo not drawn) | 7.94 nM |  |
| O=C(CCCN1CCN(c2ccc(C(F)(F)F)cc2)CC1)NC1c2ccccc2C=Cc2ccccc21 | 2.09 nM |  |
| O=C(CCCN1CCN(c2ccc(F)cc2)CC1)NC1c2ccccc2CCc2ccccc21 | 9.33 nM |  |
| COc1ccc(N2CCN(CCCC(=O)NC3c4ccccc4C=Cc4ccccc43)CC2)cc1OC | 5.01 nM |  |
| O=C(CCCN1CCN(c2ccc(F)cc2)CC1)NC1c2ccccc2CSc2ccccc21.O=C(O)/C=C\C(=O)O (stereo not drawn) [MONATEPIL MALEATE] | 1.95 nM | IC50 [7]: 16 nM; Activity [2]: 0.088 delta mV; IC50 [8]: 21 nM; Activity [9]: Differ from control value; Activity [10]: Differ from control value; Activity [3]: 0.198 delta mV; Activity [11]: Differ from control value; Activity [12]: Differ from control value; Activity [4]: 0.203 delta mV; Activity [13]: Differ from control value; Activity [5]: 0.093 delta mV; Activity [6]: 0.241 delta mV; Activity [14]: Differ from control value |
| O=C(CCCN1CCN(c2ccccc2F)CC1)NC1c2ccccc2CSc2ccccc21 (stereo not drawn) | 3.24 nM |  |

| Structure (SMILES) | Kb [1] | further results |
| --- | --- | --- |
| O=C(CCN1CCN(c2ccc(F)cc2)CC1)NC1c2ccccc2CSc2ccccc21 (stereo not drawn) | 2.82 nM |  |
| O=C(CCCN1CCN(Cc2ccccc2)CC1)NC1c2ccccc2C=Cc2ccccc21 | 6.03 nM |  |
| COC(=O)C1=C(C)NC(C)=C(C(=O)OC)C1c1ccccc1[N+](=O)[O-] [NIFEDIPINE] |  | IC50 [7]: 4 nM; IC50 [15]: 2 nM |
| COc1ccc([C@@H]2Sc3ccccc3N(CCN(C)C)C(=O)[C@@H]2OC(C)=O)cc1 [DILTIAZEM] |  | IC50 [7]: 352 nM; Activity [2]: 0.091 delta mV; IC50 [8]: 203 nM; Activity [16]: inactive; Activity [17]: 0.148 delta mV; Activity [18]: Active; Activity [19]: inactive; Activity [3]: 0.227 delta mV; Activity [12]: Active; Activity [13]: Active; Activity [5]: 0.059 delta mV; Activity [6]: 0.223 delta mV; Activity [14]: Active; Activity [20]: inactive |
| O=C(CCCCN1CCN(c2ccc(F)cc2)CC1)NC1c2ccccc2C=Cc2ccccc21 | 4.47 nM |  |
| O=C(CCCN1CCN(c2ccccc2)CC1)NC1c2ccccc2CSc2ccccc21 (stereo not drawn) | 1.74 nM |  |
| O=C(CCCN1CCN(c2ccc(F)cc2)CC1)NC1c2ccccc2Sc2ccccc21 | 10.5 nM |  |
| O=C(CCN1CCN(c2ccc(F)cc2)CC1)NC1c2ccccc2C=Cc2ccccc21 | 2.75 nM |  |
| O=C(CCCN1CCN(CC(=O)c2ccccc2)CC1)NC1c2ccccc2CSc2ccccc21 (stereo not drawn) | 15.5 nM |  |
| O=C(CCCCN1CCN(c2ccc(F)cc2)CC1)NC1c2ccccc2CSc2ccccc21 (stereo not drawn) | 3.47 nM |  |
| Cc1ccc(N2CCN(CCCC(=O)NC3c4ccccc4CSc4ccccc43)CC2)cc1 (stereo not drawn) | 3.31 nM |  |
| O=C(CCCN1CCN(C(=O)Oc2ccccc2)CC1)NC1c2ccccc2CSc2ccccc21 (stereo not drawn) | 13.2 nM |  |
| O=C(CCCN1CCN(C(=O)c2ccccc2)CC1)NC1c2ccccc2C=Cc2ccccc21 | 20.9 nM |  |
| O=C(CCCN1CCN(CCc2ccccc2)CC1)NC1c2ccccc2C=Cc2ccccc21 | 8.91 nM |  |
| O=C(CCCN1CCN(C/C=C/c2ccccc2)CC1)NC1c2ccccc2C=Cc2ccccc21 | 30.9 nM |  |
| O=C(CCCN1CCN(c2ccc(F)cc2)CC1)NC1c2ccccc2Oc2ccccc21 | 69.2 nM |  |
| COc1ccc(CCN(C)CCCC(C#N)(c2ccc(OC)c(OC)c2)C(C)C)cc1OC (stereo not drawn) | 6.92 nM |  |
| O=C(CCCN1CCN(c2ccc(F)cc2)CC1)NC1c2ccccc2COc2ccccc21 (stereo not drawn) | 33.1 nM |  |
